Measured values published in ChEMBL document CHEMBL1138837, “Structure-activity study on the Phe side chain arrangement of endomorphins using conformationally constrained analogues” (J Med Chem, 2004).
Residues, ends and D or L forms follow the SMILES beside them.

Key:
[1] = target: Delta-type opioid receptor (Rattus norvegicus, UniProt P33533); assay: Displacement of [3H]Ile5,6-deltorphin II from opioid receptor delta 1 of rat brain membranes; type: cell membranes, Membrane
Rattus norvegicus [2] = species on record: Rattus norvegicus; assay: In vitro percent maximal stimulation of [35S]GTP-gamma-S, binding by the compound in rat brain membranes; type: functional; details: Membrane
Procedure, shortened: (§1)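 Rat brain membranes (about 10 µg protein) with 0.05 nM [35S]GTPγS, 100 µM GDP and compound at 10^-9–10^-5 M, in Tris-EGTA buffer (1 mM EGTA, 3 mM MgCl2, NaCl, pH 7.4), at 30 °C for 60 min. Basal binding was measured without compound; nonspecific binding with 100 µM GTPγS. GF/B filtration was used, with three experiments in triplicate. Stimulation is expressed as percent of specific binding.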

Rattus norvegicus [3] = species on record: Rattus norvegicus; assay: In vitro effective dose against [35S]GTP-gamma-S, binding to rat brain membranes; type: functional; details: Membrane; procedure, shortened: as §1
Mu-type opioid receptor [4] = target: T1, Mu-type opioid receptor (Rattus norvegicus, UniProt P33535); assay: In vitro binding affinity towards Opioid receptor mu 1 in rat brain membranes; type: cell membranes
T1 sequence (P33535 whole entry): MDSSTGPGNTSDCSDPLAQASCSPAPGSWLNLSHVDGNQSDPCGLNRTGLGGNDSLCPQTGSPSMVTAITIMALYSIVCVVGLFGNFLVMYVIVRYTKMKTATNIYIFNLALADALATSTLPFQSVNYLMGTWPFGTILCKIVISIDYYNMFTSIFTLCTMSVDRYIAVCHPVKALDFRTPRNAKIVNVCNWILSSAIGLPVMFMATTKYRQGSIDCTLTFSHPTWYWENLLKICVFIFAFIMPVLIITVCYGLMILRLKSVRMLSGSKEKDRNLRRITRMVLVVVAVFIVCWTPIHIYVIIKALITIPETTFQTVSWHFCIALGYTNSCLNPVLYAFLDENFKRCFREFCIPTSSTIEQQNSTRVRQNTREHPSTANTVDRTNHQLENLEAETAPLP
Procedure, shortened: (§2)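 Wistar rat brain membranes without cerebellum (300–500 µg protein) in 50 mM Tris-HCl, pH 7.4, for competition binding. Incubation was stopped by vacuum filtration on GF/C filters, with two ice-cold buffer washes, then scintillation counting. Nonspecific binding was defined with 10 µM naloxone. Each assay was run in duplicate and repeated at least three times, with nonlinear least-squares fitting.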

Mu-type opioid receptor [5] = target: T1, Mu-type opioid receptor; assay: Affinity for Opioid receptor mu 1 in rat brain membranes; type: cell membranes; procedure, shortened: as §2
[6] = Half-life in rat brain homogenate; type: ADME
Procedure, shortened: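 Peptide from a 1 mM stock in 50 mM Tris-HCl, pH 7.4, was incubated at 37 °C with rat brain homogenate (5.4 mg/mL protein). Timed aliquots were acidified with 0.1 M HCl, centrifuged, and analysed by RP-HPLC with UV detection at 216 nm. The rate constant came from ln(A/A0) versus time (at least five points). Half-life assumed pseudo-first-order kinetics, from 3–5 measurements.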

Mu-type opioid receptor [7] = target: Mu-type opioid receptor (Mus musculus, UniProt P42866); assay: Inhibition of Mu opioid receptor of mouse vas deferens
Sequence of Mu-type opioid receptor (Mus musculus, UniProt P42866) (P42866 whole entry): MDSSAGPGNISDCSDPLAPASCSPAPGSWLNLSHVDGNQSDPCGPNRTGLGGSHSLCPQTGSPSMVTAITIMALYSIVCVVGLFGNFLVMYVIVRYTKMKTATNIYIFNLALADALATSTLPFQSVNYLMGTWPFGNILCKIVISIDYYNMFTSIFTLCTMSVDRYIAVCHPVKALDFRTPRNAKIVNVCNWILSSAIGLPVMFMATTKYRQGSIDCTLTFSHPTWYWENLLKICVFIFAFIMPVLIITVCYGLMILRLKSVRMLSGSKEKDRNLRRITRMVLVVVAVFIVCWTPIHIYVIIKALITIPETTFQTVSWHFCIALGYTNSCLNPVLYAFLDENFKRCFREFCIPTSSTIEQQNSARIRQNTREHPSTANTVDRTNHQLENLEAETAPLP
Procedure, shortened: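 Mouse vas deferens in Mg-free Krebs at 31 °C, 0.1 g initial tension, equilibrated 30 min under electrical stimulation. Inhibition of evoked contractions was measured with noncumulative dose–response curves, and IC50 was obtained by sigmoidal fitting.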

Mu-type opioid receptor [8] = target: Mu-type opioid receptor (Cavia porcellus, UniProt P97266); assay: Inhibition of Opioid receptor mu 1 of guinea pig ileum; type: tissue-based
Sequence of Mu-type opioid receptor (Cavia porcellus, UniProt P97266) (P97266 whole entry): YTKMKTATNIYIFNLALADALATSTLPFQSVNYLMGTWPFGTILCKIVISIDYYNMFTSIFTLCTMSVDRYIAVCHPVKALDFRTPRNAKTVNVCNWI
Procedure, shortened: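 Guinea pig ileum in Krebs solution at 37 °C, initial tension 0.8 g, equilibrated 60 min under electrical stimulation. Electrically evoked contractions were inhibited, using noncumulative dose–response curves, with IC50 from sigmoidal curve fitting.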

Mu-type opioid receptor [9] = target: T1, Mu-type opioid receptor; assay: Displacement of [3H]DAMGO from Opioid receptor mu 1 of rat brain membranes; type: cell membranes, Membrane
Mu-type opioid receptor [10] = target: T1, Mu-type opioid receptor; assay: Displacement of [3H]endomorphin-2 from Opioid receptor mu 1 of rat brain membranes; type: cell membranes, Membrane

Sequence of Delta-type opioid receptor (P33533 whole entry): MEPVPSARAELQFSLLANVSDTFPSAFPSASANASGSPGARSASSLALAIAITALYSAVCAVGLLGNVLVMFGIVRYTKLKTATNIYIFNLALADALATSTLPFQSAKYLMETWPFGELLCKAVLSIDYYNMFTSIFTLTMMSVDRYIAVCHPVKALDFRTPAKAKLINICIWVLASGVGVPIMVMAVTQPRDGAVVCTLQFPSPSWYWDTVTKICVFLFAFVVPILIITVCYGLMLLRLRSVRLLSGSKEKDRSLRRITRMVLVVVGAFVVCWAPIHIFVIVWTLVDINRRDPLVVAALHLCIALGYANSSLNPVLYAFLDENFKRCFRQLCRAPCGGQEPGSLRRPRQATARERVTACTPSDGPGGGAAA

SMILES | Ki [1] [µM] | Max stimulation (Rattus norvegicus [2]) [%] | ED50 (Rattus norvegicus [3]) [µM] | IC50 (Mu-type opioid receptor [4]) [µM] | Ki (Mu-type opioid receptor [5]) [µM] | half-life [6] [min] | IC50 (Mu-type opioid receptor [7]) [µM] | IC50 (Mu-type opioid receptor [8]) [µM] | Ki (Mu-type opioid receptor [9]) [µM] | Ki (Mu-type opioid receptor [10]) [µM]
C[C@@H](c1ccccc1)[C@@H](NC(=O)[C@@H]1CCCN1C(=O)[C@@H](N)Cc1ccc(O)cc1)C(=O)N[C@@H](Cc1ccccc1)C(N)=O | > 10 | 103 | 0.053 |  |  |  |  |  |  | 
N[C@@H](Cc1ccc(O)cc1)C(=O)N1CCC[C@H]1C(=O)N[C@@H](Cc1ccccc1)C(=O)O (H-Tyr-Pro-Phe-OH) |  |  |  | 0.161 | 0.0463 |  |  |  |  | 
NC(=O)[C@H](Cc1ccccc1)NC(=O)[C@H](Cc1c[nH]c2ccccc12)NC(=O)[C@@H]1CCCN1C(=O)[C@@H](N)Cc1ccc(O)cc1 [ENDOMORPHIN-1] |  | 237 | 0.289 |  |  | 4.9 |  |  |  | 
C[C@@H](c1ccccc1)[C@H](NC(=O)[C@@H]1CCCN1C(=O)[C@@H](N)Cc1ccc(O)cc1)C(=O)N[C@@H](Cc1ccccc1)C(N)=O | 0.179 | 160 | 1.61 |  |  |  |  |  |  | 
C[C@H](c1ccccc1)[C@@H](NC(=O)[C@H](Cc1ccccc1)NC(=O)[C@@H]1CCCN1C(=O)[C@@H](N)Cc1ccc(O)cc1)C(N)=O | 5.18 | 108 | 0.104 |  |  |  | > 10 | 0.816 | 0.25 | 0.127
C[C@H](c1ccccc1)[C@H](NC(=O)[C@@H]1CCCN1C(=O)[C@@H](N)Cc1ccc(O)cc1)C(=O)N[C@@H](Cc1ccccc1)C(N)=O | > 10 | 146 | 1.8 |  |  |  |  |  |  | 
C[C@H](c1ccccc1)[C@@H](NC(=O)[C@H](Cc1c[nH]c2ccccc12)NC(=O)[C@@H]1CCCN1C(=O)[C@@H](N)Cc1ccc(O)cc1)C(N)=O |  | 114 | 1.49 |  |  |  |  |  | 0.0453 | 0.0436
C[C@@H](c1ccccc1)[C@@H](NC(=O)[C@H](Cc1ccccc1)NC(=O)[C@@H]1CCCN1C(=O)[C@@H](N)Cc1ccc(O)cc1)C(N)=O | > 10 | 115 | 0.572 |  |  |  | > 10 | 0.589 | 0.104 | 0.0477
NC(=O)[C@H](Cc1ccccc1)NC(=O)[C@H](Cc1ccccc1)NC(=O)[C@@H]1CCCN1C(=O)[C@@H](N)Cc1ccc(O)cc1 [ENDOMORPHIN 2] |  | 213 |  |  |  | 3.8 |  |  |  | 
C[C@H](c1ccccc1)[C@H](NC(=O)[C@H](Cc1c[nH]c2ccccc12)NC(=O)[C@@H]1CCCN1C(=O)[C@@H](N)Cc1ccc(O)cc1)C(N)=O |  | 126 | 0.209 |  |  |  |  |  | 0.0263 | 0.0234
C[C@H](c1ccccc1)[C@H](NC(=O)[C@H](Cc1ccccc1)NC(=O)[C@@H]1CCCN1C(=O)[C@@H](N)Cc1ccc(O)cc1)C(N)=O | 4.9 | 132 | 0.455 |  |  |  | 0.235 | 0.0899 | 0.0695 | 0.0234
C[C@@H](c1ccccc1)[C@H](NC(=O)[C@H](Cc1ccccc1)NC(=O)[C@@H]1CCCN1C(=O)[C@@H](N)Cc1ccc(O)cc1)C(N)=O | 6.36 | 148 | 0.139 |  |  | 16.1 | 0.00915 | 0.00346 | 0.00167 | 0.00097
C[C@@H](c1ccccc1)[C@@H](NC(=O)[C@H](Cc1c[nH]c2ccccc12)NC(=O)[C@@H]1CCCN1C(=O)[C@@H](N)Cc1ccc(O)cc1)C(N)=O |  | 124 | 0.784 |  |  |  |  |  | 0.107 | 0.047
C[C@@H](c1ccccc1)[C@H](NC(=O)[C@H](Cc1c[nH]c2ccccc12)NC(=O)[C@@H]1CCCN1C(=O)[C@@H](N)Cc1ccc(O)cc1)C(N)=O |  | 163 | 0.114 |  |  | 10.7 |  |  | 0.0008 | 0.00047
C[C@H](c1ccccc1)[C@@H](NC(=O)[C@@H]1CCCN1C(=O)[C@@H](N)Cc1ccc(O)cc1)C(=O)N[C@@H](Cc1ccccc1)C(N)=O | 6.76 | 105 | 0.0077 |  |  |  |  |  |  | 
